Drawing on ChEMBL document CHEMBL1140872, “Discovery of a potent and selective inhibitor for human carbonyl reductase 1 from propionate scanning applied to the macrolide zearalenone” (Bioorg Med Chem, 2009), this text covers Tm for seven compounds.

Experiment [1] addresses T1, Carbonyl reductase [NADPH] 1 (Homo sapiens) (UniProt P16152).
T1 sequence (whole entry): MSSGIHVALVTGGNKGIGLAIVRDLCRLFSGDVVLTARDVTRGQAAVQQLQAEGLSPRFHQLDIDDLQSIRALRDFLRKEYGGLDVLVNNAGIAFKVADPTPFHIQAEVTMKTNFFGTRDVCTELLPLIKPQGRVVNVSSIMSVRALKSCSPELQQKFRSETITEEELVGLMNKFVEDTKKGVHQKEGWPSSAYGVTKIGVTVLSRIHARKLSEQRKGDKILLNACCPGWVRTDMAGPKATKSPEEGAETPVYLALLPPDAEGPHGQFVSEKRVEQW
Kind of experiment: Binding affinity to human recombinant carbonyl reductase 1 expressed in Escherichia coli assessed as thermal shift by differential scanning fluorimetry in presence of NADP+. The method in brief:
(§1)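 Thermal-shift (DSF) binding assay with purified recombinant catalytic domains or proteins carrying an N- or C-terminal His6 tag or GST fusion. Purity was >95% by SDS/PAGE and identity was confirmed by MS. Protein was at 2 µM final in 10 mM HEPES pH 7.5 and 150 mM NaCl. Tm shift is reported, with 2 °C as the threshold for binding.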

Experiment [2] has as its target Serine/threonine-protein kinase pim-2 (Homo sapiens) (UniProt Q9P1W9). Put plainly: Binding affinity to human recombinant PIM2 expressed in Escherichia coli assessed as thermal shift by differential scanning fluorimetry. The method in brief: as §1
(Differential scanning fluorimetry follows unfolding on heating by fluorescence.)

In experiment [3] the target is Serine/threonine-protein kinase pim-3 (Homo sapiens) (UniProt Q86V86). Put plainly: Binding affinity to human recombinant PIM3 expressed in Escherichia coli assessed as thermal shift by differential scanning fluorimetry. A digest of the protocol: as §1
Experiment [4] has as its target T2, Serine/threonine-protein kinase PLK4 (Homo sapiens) (UniProt O00444).
T2 sequence (whole entry): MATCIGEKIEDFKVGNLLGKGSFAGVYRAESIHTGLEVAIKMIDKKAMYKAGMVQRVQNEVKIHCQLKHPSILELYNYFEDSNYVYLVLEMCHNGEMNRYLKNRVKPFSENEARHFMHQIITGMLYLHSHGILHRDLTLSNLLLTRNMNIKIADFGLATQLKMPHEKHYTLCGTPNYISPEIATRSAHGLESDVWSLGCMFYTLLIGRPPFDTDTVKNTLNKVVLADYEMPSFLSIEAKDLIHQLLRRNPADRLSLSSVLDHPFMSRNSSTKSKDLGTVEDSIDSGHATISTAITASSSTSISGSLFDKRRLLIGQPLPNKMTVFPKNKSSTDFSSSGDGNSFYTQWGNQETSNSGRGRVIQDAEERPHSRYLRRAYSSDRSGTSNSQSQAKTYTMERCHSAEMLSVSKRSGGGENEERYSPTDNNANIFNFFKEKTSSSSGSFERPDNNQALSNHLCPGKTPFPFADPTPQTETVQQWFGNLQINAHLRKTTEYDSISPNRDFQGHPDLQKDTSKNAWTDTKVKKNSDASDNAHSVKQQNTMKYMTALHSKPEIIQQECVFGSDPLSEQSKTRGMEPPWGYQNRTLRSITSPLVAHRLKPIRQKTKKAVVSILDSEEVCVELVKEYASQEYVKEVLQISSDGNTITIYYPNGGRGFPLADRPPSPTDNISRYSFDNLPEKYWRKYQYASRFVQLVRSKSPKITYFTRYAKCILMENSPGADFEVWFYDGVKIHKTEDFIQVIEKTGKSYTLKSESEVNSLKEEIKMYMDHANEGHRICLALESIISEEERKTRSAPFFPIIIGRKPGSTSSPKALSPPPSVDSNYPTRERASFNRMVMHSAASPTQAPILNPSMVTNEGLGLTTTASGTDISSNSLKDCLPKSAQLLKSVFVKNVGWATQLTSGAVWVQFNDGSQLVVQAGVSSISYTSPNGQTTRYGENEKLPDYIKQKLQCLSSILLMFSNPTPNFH
Kind of experiment: Binding affinity to human recombinant PLK4 expressed in Escherichia coli assessed as thermal shift by differential scanning fluorimetry. A digest of the protocol: as §1

For experiment [5], the target named is T3, Carbonyl reductase [NADPH] 3 (Homo sapiens) (UniProt O75828).
T3 sequence (whole entry): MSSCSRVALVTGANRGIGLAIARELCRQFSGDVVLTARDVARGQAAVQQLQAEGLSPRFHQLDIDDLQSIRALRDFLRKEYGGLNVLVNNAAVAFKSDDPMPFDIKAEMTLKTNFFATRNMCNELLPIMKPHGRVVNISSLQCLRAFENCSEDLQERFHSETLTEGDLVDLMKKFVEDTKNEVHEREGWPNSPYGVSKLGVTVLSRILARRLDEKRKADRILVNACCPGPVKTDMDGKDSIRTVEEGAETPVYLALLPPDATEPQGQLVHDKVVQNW
Kind of experiment: Binding affinity to human recombinant carbonyl reductase 3 expressed in Escherichia coli assessed as thermal shift by differential scanning fluorimetry in presence of NADPH. The method in brief: as §1

Experiment [6] deals with T3, Carbonyl reductase [NADPH] 3 (Homo sapiens). Kind of experiment: Binding affinity to human recombinant carbonyl reductase 3 expressed in Escherichia coli assessed as thermal shift by differential scanning fluorimetry in presence of NADP+. The method in brief: as §1
Experiment [7] addresses Heat shock protein HSP90 (Homo sapiens) (UniProt P07900+P08238).
Experiment [8] deals with T4, Serine/threonine-protein kinase 3 (Homo sapiens) (UniProt Q13188).
T4 sequence (whole entry): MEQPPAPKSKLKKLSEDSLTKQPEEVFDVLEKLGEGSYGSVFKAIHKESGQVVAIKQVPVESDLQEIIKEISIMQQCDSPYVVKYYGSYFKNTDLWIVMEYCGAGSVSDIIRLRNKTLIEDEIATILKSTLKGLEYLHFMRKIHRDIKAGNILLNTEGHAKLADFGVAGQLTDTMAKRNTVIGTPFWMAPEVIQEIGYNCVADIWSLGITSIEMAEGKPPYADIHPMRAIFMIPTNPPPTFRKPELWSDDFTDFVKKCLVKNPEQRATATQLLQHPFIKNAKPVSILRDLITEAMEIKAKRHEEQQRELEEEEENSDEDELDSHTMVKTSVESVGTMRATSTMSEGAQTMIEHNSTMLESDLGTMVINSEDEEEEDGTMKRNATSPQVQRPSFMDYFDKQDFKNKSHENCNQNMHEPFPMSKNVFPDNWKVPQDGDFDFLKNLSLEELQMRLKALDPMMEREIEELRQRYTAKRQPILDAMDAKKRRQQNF
Kind of experiment: Binding affinity to human recombinant STK3 expressed in Escherichia coli assessed as thermal shift by differential scanning fluorimetry. A digest of the protocol: as §1

The target in experiment [9] is Tyrosine-protein kinase Fes/Fps (Homo sapiens) (UniProt P07332). Kind of experiment: Binding affinity to human recombinant FES expressed in Escherichia coli assessed as thermal shift by differential scanning fluorimetry. The method in brief:
as §1

In experiment [10] the target is T1, Carbonyl reductase [NADPH] 1 (Homo sapiens). Put plainly: Binding affinity to human recombinant carbonyl reductase 1 expressed in Escherichia coli assessed as thermal shift by differential scanning fluorimetry in absence of cofactor. The method in brief:
as §1

Serine/threonine-protein kinase pim-2 (Homo sapiens), sequence (Q9P1W9 whole entry, looked up): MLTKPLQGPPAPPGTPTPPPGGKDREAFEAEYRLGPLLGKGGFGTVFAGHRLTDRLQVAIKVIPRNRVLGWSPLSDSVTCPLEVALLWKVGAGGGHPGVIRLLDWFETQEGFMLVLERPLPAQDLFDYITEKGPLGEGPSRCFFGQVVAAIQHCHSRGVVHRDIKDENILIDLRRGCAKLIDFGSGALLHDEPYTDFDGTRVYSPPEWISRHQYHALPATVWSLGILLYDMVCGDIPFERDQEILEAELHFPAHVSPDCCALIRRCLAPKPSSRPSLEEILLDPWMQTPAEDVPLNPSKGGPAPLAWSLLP
Tyrosine-protein kinase Fes/Fps (Homo sapiens), sequence (P07332 whole entry): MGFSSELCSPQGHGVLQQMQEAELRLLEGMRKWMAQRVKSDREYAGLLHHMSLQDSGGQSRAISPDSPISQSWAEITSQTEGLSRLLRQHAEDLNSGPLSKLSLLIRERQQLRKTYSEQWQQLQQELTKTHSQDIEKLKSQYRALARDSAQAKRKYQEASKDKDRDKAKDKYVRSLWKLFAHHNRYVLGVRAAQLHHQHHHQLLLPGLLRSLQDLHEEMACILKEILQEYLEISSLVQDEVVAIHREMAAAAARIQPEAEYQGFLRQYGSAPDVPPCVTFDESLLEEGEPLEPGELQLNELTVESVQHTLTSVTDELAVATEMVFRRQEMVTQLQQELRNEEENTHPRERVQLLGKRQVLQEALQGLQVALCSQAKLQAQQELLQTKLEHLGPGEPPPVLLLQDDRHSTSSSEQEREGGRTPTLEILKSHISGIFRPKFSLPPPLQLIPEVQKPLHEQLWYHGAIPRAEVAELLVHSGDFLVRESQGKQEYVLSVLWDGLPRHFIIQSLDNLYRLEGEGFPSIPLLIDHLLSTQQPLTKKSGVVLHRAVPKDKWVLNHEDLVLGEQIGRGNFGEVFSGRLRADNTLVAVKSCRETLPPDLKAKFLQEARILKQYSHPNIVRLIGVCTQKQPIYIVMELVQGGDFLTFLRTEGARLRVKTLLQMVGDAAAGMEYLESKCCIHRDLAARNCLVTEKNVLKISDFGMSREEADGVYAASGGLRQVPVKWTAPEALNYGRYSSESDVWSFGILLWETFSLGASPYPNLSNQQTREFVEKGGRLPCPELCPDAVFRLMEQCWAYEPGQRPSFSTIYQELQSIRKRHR

As for `C[C@H]1CCCC(=O)CCC/C=C/c2cc(O)cc(O)c2C(=O)O1`, the Tm is 3.6 °C in experiment [1]; 2.6 °C in experiment [2]; under 2 °C in experiment [3]; under 2 °C in [4]; under 2 °C in [5]; under 2 °C in experiment [6]. The Tm in experiment [7] was 2.3 °C; in [8], under 2 °C; in [9] it was under 2 °C; in experiment [10] it was under 2 °C.
For `COc1cc(O)c2c(c1)/C=C/CC[C@H](C)C(=O)CCC[C@H](C)OC2=O`, the Tm in experiment [1], in experiment [2], in experiment [3], in experiment [4], in [5] and in experiment [6] was under 2 °C in each case. For the same compound, the Tm in experiment [7], in experiment [8], in experiment [9] and in experiment [10] was under 2 °C each time.
With `COc1cc2c(c(OC)c1)C(=O)O[C@@H](C)CCCC(=O)[C@@H](C)CC/C=C/2`, the Tm in experiment [1], in experiment [2], in experiment [3], in experiment [4], in [5] and in [6] was under 2 °C throughout. Moreover, the Tm in experiment [7], in experiment [8], in experiment [9] and in experiment [10] was under 2 °C throughout.
Turning to `COc1cc2c(c(OC)c1)C(=O)O[C@@H](C)CCC[C@@H](O)[C@@H](C)CC/C=C/2`, the Tm in experiment [1], in experiment [2], in [3], in experiment [4], in [5] and in experiment [6] was under 2 °C throughout. Besides, the Tm in experiment [7], in experiment [8], in experiment [9] and in experiment [10] was under 2 °C each time.
Turning to `C[C@@H]1C[C@H]2O[C@@H]2/C=C\C=C\C(=O)Cc2c(Cl)c(O)cc(O)c2C(=O)O1` [RADICICOL], the Tm was 4.6 °C in experiment [1]; under 2 °C in [2]; under 2 °C in experiment [3]; under 2 °C in [4]; under 2 °C in [5]; under 2 °C in [6]. Besides, the Tm in experiment [8], in experiment [9] and in experiment [10] was under 2 °C in each case.
In the case of `COC1=C2C[C@@H](C)C[C@H](OC)[C@H](O)[C@@H](C)/C=C(\C)[C@H](OC(N)=O)[C@@H](OC)/C=C\C=C(/C)C(=O)NC(=CC1=O)C2=O`, the Tm in [1], in experiment [2], in experiment [3], in experiment [4], in experiment [5] and in experiment [6] was under 2 °C throughout. The Tm in experiment [8], in experiment [9] and in experiment [10] was under 2 °C throughout.
`C[C@H]1CCCC(=O)[C@@H](C)CC/C=C/c2cc(O)cc(O)c2C(=O)O1`: the Tm in experiment [1] is 3.9 °C; in experiment [2], under 2 °C; in experiment [3] it was under 2 °C; in experiment [4] it was under 2 °C; in [5] it was under 2 °C; in [6], under 2 °C. Moreover, the Tm in experiment [7], in experiment [8], in experiment [9] and in experiment [10] was under 2 °C in each case.
